Results gathered from unrelated publications.
Each line is one published result; the experiments were not run side by side.
Organism: Acinetobacter baumannii
Effect on: microbial growth

COc1ncc(O)c2c1C[C@H]1C[C@H]3[C@H](N(C)C)C(O)=C(C(N)=O)C(=O)[C@@]3(O)C(O)=C1C2=O.Cl.Cl
MIC (broth dilution; ATCC19606): 0.5 µg/mL

CC(C)(O/N=C(\C(=O)N[C@@H]1C(=O)N2C(C(=O)[O-])=C(C[n+]3ccccc3)CS[C@H]12)c1csc(N)n1)C(=O)O
MIC (broth dilution; ATCC19606): 4 µg/mL

CN(C)[C@@H]1C(O)=C(C(N)=O)C(=O)[C@@]2(O)C(O)=C3C(=O)c4c(O)cnc(-c5ccccc5)c4C[C@H]3C[C@@H]12.Cl.Cl
MIC (broth dilution; ATCC19606): 0.125 µg/mL

C[C@@H](O)[C@H]1C(=O)N2C(C(=O)O)=C(SCCN=CN)C[C@H]12
MIC (broth dilution; KCCM40203; 16 h): 1 µM

CCCCC(=O)N1C(=O)/C(=C(/C)O)C(=O)C1CC(C)C (stereo not shown)
MIC (ATCC19606): > 200 µg/mL

COc1cccc2c(O)c3c(cc12)C[C@H]1C[C@H]2[C@H](N(C)C)C(O)=C(C(N)=O)C(=O)[C@@]2(O)C(O)=C1C3=O
MIC (broth dilution; ATCC19606): > 32 µg/mL

CNC(C)C1CCC(N)C(OC2C(N)CC(N)C(OC3OCC(C)(O)C(NC)C3O)C2O)O1 (stereo not shown)
MIC (broth dilution; ATCC19606): 0.5 µg/mL

N#Cc1ccc(N/N=C/c2cn(-c3ccc(C(=O)O)cc3)nc2-c2ccc(F)cc2)cc1
MIC (ATCCBAA1605): > 25 µg/mL

NC1CCc2c1[nH]c1ccc(Cl)c(Cl)c21 (stereo not shown)
MIC (broth dilution; ATCC19606): 8 µg/mL

N=C(N)c1ccc(OCc2ccc(Br)cc2COc2ccc(C(=N)N)cc2)cc1
MIC (broth dilution; ATCC17978): > 200 µg/mL

CN(C)c1cc(CNCC(C)(C)C)c(O)c2c1C[C@H]1C[C@H]3[C@H](N(C)C)C(O)=C(C(N)=O)C(=O)[C@@]3(O)C(O)=C1C2=O
MIC (broth dilution; ATCC19606): 1 µg/mL

CN(Cc1ccc2cc3c(c(O)c2c1)C(=O)C1=C(O)[C@]2(O)C(=O)C(C(N)=O)=C(O)[C@@H](N(C)C)[C@@H]2C[C@@H]1C3)c1ccccc1
MIC (broth dilution; ATCC19606): 32 µg/mL

O=C(O)c1ccc(-n2cc(/C=N/Nc3cccc(Br)c3)c(-c3ccc(F)cc3)n2)cc1
MIC (ATCCBAA1605): 12.5 µg/mL

CN[C@@H]1[C@@H](O)[C@@H](O[C@@H]2[C@@H](O)[C@H](O[C@H]3OC(CNCCO)=CC[C@H]3N)[C@@H](N)C[C@H]2NC(=O)[C@@H](O)CCN)OC[C@]1(C)O
MIC: 2 µg/mL

CN(C)[C@@H]1C(O)=C(C(N)=O)C(=O)[C@@]2(O)C(O)=C3C(=O)c4c(O)cncc4C[C@H]3C[C@@H]12.Cl.Cl
MIC (broth dilution; ATCC19606): 2 µg/mL

CN[C@H](CC(C)C)C(=O)N[C@H]1C(=O)N[C@@H](CC(N)=O)C(=O)N[C@H]2C(=O)N[C@H]3C(=O)N[C@H](C(=O)N[C@H](C(=O)O)c4cc(O)cc(O)c4-c4cc3ccc4O)[C@H](O)c3ccc(c(Cl)c3)Oc3cc2cc(c3O[C@@H]2O[C@H](CO)[C@@H](O)[C@H](O)[C@H]2O[C@H]2C[C@](C)(N)[C@H](O)[C@H](C)O2)Oc2ccc(cc2Cl)[C@H]1O
MIC (broth dilution; BAA747): > 128 µM

N=C(N)c1ccc(OCc2ccc(-c3ccccc3)cc2COc2ccc(C(=N)N)cc2)cc1
MIC (broth dilution; ATCC17978): > 200 µg/mL

CN(C)c1ccc(-c2ccc3cc4c(c(O)c3c2)C(=O)C2=C(O)[C@]3(O)C(=O)C(C(N)=O)=C(O)[C@@H](N(C)C)[C@@H]3C[C@@H]2C4)cc1
MIC (broth dilution; ATCC19606): 32 µg/mL

O=C(CCCCCC[P+](c1ccccc1)(c1ccccc1)c1ccccc1)Nc1cc(O)c(O)c(O)c1.[Br-]
MIC (broth dilution; ATCC19606; 18 h): > 32 µg/mL

CNC(=O)c1cc(Oc2ccc(NC(=O)Nc3ccc(Cl)c(C(F)(F)F)c3)cc2)ccn1
MIC (DSM30007): > 100 µM

CCCCCCC/C=C/C(=O)N1C(=O)/C(=C(\O)c2ccc(O)cc2)C(=O)C1CC(C)C (stereo not shown)
MIC (ATCC19606): > 200 µg/mL

O=C(CCc1cc(O)c(O)c(O)c1)NCCCCCCCC[P+](c1ccccc1)(c1ccccc1)c1ccccc1.[Br-]
MIC (broth dilution; ATCC19606; 18 h): > 32 µg/mL

CO[C@H]1/C=C/O[C@@]2(C)Oc3c(C)c(O)c4c(O)c(c(/C=N/N5CCN(C)CC5)c(O)c4c3C2=O)NC(=O)/C(C)=C\C=C\[C@H](C)[C@H](O)[C@@H](C)[C@@H](O)[C@@H](C)[C@H](OC(C)=O)[C@@H]1C
MIC (NCTC13301): 4 µg/mL

CN(C)c1cc(NC(=O)CNC(C)(C)C)c(O)c2c1C[C@H]1C[C@H]3[C@H](N(C)C)C(O)=C(C(N)=O)C(=O)[C@@]3(O)C(O)=C1C2=O
MIC (ATCC19606): 1.2 µg/mL

O=C(CCCCCCCC[P+](c1ccccc1)(c1ccccc1)c1ccccc1)Nc1ccc(O)c(O)c1.[Br-]
MIC (broth dilution; ATCC19606; 18 h): > 32 µg/mL

CCCCCCC/C=C/C(=O)N1C(=O)/C(=C(\O)C2CCNCC2)C(=O)C1CC(C)C (stereo not shown)
MIC (ATCC19606): 50 µg/mL

NC[C@H]1O[C@H](O[C@H]2[C@H](O)[C@@H](O[C@H]3O[C@H](CO)[C@@H](O)[C@H](N)[C@H]3O)[C@H](N)C[C@@H]2N)[C@H](N)C[C@@H]1O
MIC (broth dilution): 2.6 µM

N=C(N)c1ccc(OCc2cc(Br)cc(COc3ccc(C(=N)N)cc3)c2)cc1
MIC (broth dilution; ATCC17978): > 200 µg/mL

CC(C)Oc1c(NC(=O)c2ccc(NC(=O)[C@H](CC(N)=O)NC(=O)c3ccc(NC(=O)c4ccc(C#N)s4)cc3)cc2)ccc(C(=O)Nc2ccc(C(=O)O)cc2)c1O
MIC (DSM30008): 0.125 µg/mL

CCCCCCC/C=C/C(=O)N1C(=O)/C(=C(\O)c2ccc(F)cc2)C(=O)C1CC(C)C (stereo not shown)
MIC (ATCC19606): > 200 µg/mL

O=C(CCc1ccc(O)c(O)c1)NCCCCCCCC[P+](c1ccccc1)(c1ccccc1)c1ccccc1.[Br-]
MIC (broth dilution; ATCC19606; 18 h): > 32 µg/mL

COc1c2c(c(O)c3cc(F)ccc13)C(=O)C1=C(O)[C@]3(O)C(=O)C(C(N)=O)=C(O)[C@@H](N(C)C)[C@@H]3C[C@@H]1C2
MIC (broth dilution; ATCC19606): 2 µg/mL

CCCCCCC/C=C/C(=O)N1C(=O)/C(=C(\O)c2ccccc2)C(=O)C1CC(C)C (stereo not shown)
MIC (ATCC19606): > 200 µg/mL

CN(C)c1nc(NC(=O)CNC(C)(C)C)c(O)c2c1C[C@H]1C[C@H]3[C@H](N(C)C)C(O)=C(C(N)=O)C(=O)[C@@]3(O)C(O)=C1C2=O.Cl
MIC (broth dilution; ATCC19606): > 32 µg/mL

CC(NCCCCOc1ccc(Cl)c(Cl)c1)c1cc2cc(Br)ccc2[nH]1 (stereo not shown)
MIC (broth dilution; ATCC19606): 32 µg/mL

O=C(Nc1ccc([N+](=O)[O-])cc1F)c1ccccc1O
MIC (broth dilution; BAA1605): > 64 µg/mL

O=C(O)c1ccc(-n2cc(/C=N/Nc3cccc(F)c3)c(-c3ccc4ccccc4c3)n2)cc1
MIC (ATCCBAA1605): 25 µg/mL

CN[C@@H]1[C@H](O[C@H]2[C@H](O[C@H]3[C@H](O)[C@@H](O)[C@H](N=C(N)N)[C@@H](O)[C@@H]3N=C(N)N)O[C@@H](C)[C@]2(O)C=O)O[C@@H](CO)[C@H](O)[C@H]1O
MIC (ATCC19606): > 2000 µg/mL

NC1CCCCc2c1[nH]c1ccc(Br)cc21 (stereo not shown)
MIC (broth dilution; ATCC19606): 16 µg/mL

O=C(O)c1ccc(-n2cc(/C=N/Nc3ccc(Br)cc3)c(-c3ccc4ccccc4c3)n2)cc1
MIC (ATCCBAA1605): 12.5 µg/mL
